Test results published in ChEMBL document CHEMBL1137349, “Selective angiotensin II AT2 receptor agonists: arylbenzylimidazole structure-activity relationships” (J Med Chem, 2006).
Calls of active or inactive are those of the source. The rule behind the calls is not given here.

What was measured:
NG108-15 [1] = assay: Induction of neurite growth in NG108-15 cells relative to control; assay type: functional, cell-based
How it was run: (§1)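 NG108-15 cells, which express only AT2, were plated at 4 × 10⁴ cells per 35 mm dish and grown 3 days with or without 0.1 µM agonist, with Ang II as reference. Micrographs were taken under phase contrast. Cells with at least one neurite longer than the cell body were scored positive, as a percentage of 50–100 total cells.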

[2] = biological target: Type-1 angiotensin II receptor (Rattus norvegicus) (UniProt P25095); assay: Displacement of [125I]Ang2 from AT1 receptor in rat liver membrane
NG108-15 [3] = assay: Induction of NG108-15 cell death at 1 uM; assay type: functional, cell-based
How it was run: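 NG108-15 neuroblastoma × glioma hybrid cells plated at 4 × 10⁴ cells per 35 mm dish and cultured 3 days with test agent across 1 pM to 1 µM. Cells were then examined by phase contrast microscopy and micrographs taken to assess cell death.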

NG108-15 [4] = assay: Induction of neurite growth in NG108-15 cells at 0.1 uM after 3 days in presence of PD-123319; assay type: functional, cell-based
How it was run: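 Here the 0.1 µM agonist was co-incubated with 1 µM of the AT2 antagonist PD 123,319 for 3 days. NG108-15 cells were plated at 4 × 10⁴ per 35 mm dish. The percentage of cells bearing a neurite longer than the cell body was counted from phase-contrast micrographs of 50–100 cells.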

NG108-15 [5] = assay: Induction of neurite growth in NG108-15 cells at 0.1 uM after 3 days; assay type: functional, cell-based; how it was run: as §1

Ki [2] [µM]	SMILES	further results
–	Cc1cc(Cn2cnc3c2C[C@@H](C(=O)O)N(C(=O)C(c2ccccc2)c2ccccc2)C3)ccc1N(C)C	Activity (NG108-15 [1]): inactive
> 10	CCCCOC(=O)NS(=O)(=O)c1sc(CCCC)cc1-c1ccc(Cn2ccnc2)cc1	–
> 10	CC(C)Cc1cc(-c2ccc(Cn3ccnc3)cc2)c(S(=O)(=O)NC(=O)OC(C)(C)C)s1	–
> 10	CCCCS(=O)(=O)NC(=O)c1sc(CC(C)C)cc1-c1ccc(Cn2ccnc2)cc1	–
> 10	CCCCS(=O)(=O)NS(=O)(=O)c1sc(CC(C)C)cc1-c1ccc(Cn2ccnc2)cc1	–
> 10	CC(C)Cc1cc(-c2ccc(Cn3ccnc3)cc2)c(S(=O)(=O)NC(=O)OC(C)C)s1	–
> 10	CCCCN(C)C(=O)NS(=O)(=O)c1sc(CC(C)C)cc1-c1ccc(Cn2ccnc2)cc1	–
–	CCCCOC(=O)NS(=O)(=O)c1sc(CCC)cc1-c1ccc(Cn2ccnc2)cc1	Activity (NG108-15 [3]): Active; Activity (NG108-15 [4]): inactive; Activity (NG108-15 [5]): Active
–	CCCCOC(=O)NS(=O)(=O)c1ccc(OCCCC)cc1-c1ccc(Cn2ccnc2)cc1	Activity (NG108-15 [3]): Active; Activity (NG108-15 [4]): inactive; Activity (NG108-15 [5]): Active
> 10	COCCOC(=O)NS(=O)(=O)c1sc(CC(C)C)cc1-c1ccc(Cn2ccnc2)cc1	–
> 10	CCCCOC(=O)NS(=O)(=O)c1ccc(CCCC)cc1-c1ccc(Cn2ccnc2)cc1	–
> 10	CCCCOC(=O)NS(=O)(=O)c1ccc(OC(C)C)cc1-c1ccc(Cn2ccnc2)cc1	–
> 10	CCCCc1ccc(S(=O)(=O)NC(=O)OCC)c(-c2ccc(Cn3ccnc3)cc2)c1	–
